# Assay outcomes: PubChem, several laboratories
# The list is not random: actives were taken first. Their share in the collection is about 1.1%.
# procasp7 counter: activates human procaspase-7, counter-screen for procaspase-3 activators. recombinant procaspase-7, Ac-DEVD-pNA absorbance 405 nm; D23A/D198A/D206A triple mutant, cannot self-cleave; scale: DMSO 0, 5 µM enzyme 100. activation, % at 8.5 µM. hit rate 0.093% among 330,000;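 active = percent activation above the screen-wide mean plus 3 SD, cut at about 25% in these data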
#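 Replicates: singlicate. Assay system: Procaspase-7 triple mutant (PC-7 D3A). Signal: 405 nm absorbance of p-nitroaniline. Times: 1 h preincubation, 2 h reaction. Buffer or medium: Zinc-free HEPES pH 7.4 with 300 mM NaCl, 0.01% Triton X-100. Also added: DEVD-pNA substrate. Benchmarks: DMSO wells as 0%, DMSO with 5 µM added PC-7 as 100%.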
# T cell modulator: T cell immune modulators affecting CD8 T cell-vesicle binding | 2C CD8+ T cell-vesicle binding, flow cytometry; active compounds read low | response (vesicle binding), % at 7 µM | hit rate 0.068% among 330,000;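 active = response, share of CD8 T cells binding vesicles, and their 90th percentile fluorescence all below set limits, cut at about 80% in these data, passing the limit was not always enough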;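 note: values below 100% mean blocked vesicle binding to the CD8+ T cells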
#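 Material: 2C TCR transgenic mouse naive CD8+ T cells, MACS-purified. Also added: QL9-charged Drosophila Ld/ICAM-1/B7-1 vesicles. Timing: binding 1.5 h at 37 °C. Measured by: high-throughput flow cytometry with anti-B7-1 and anti-CD8 staining. Read-out: percent CD8+ FL2 mean versus row control. Controls: Unloaded micro-vesicles (low), QL9 vesicles with 0.7% DMSO (high).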
# CaV13 ICDI inh: Disruptors of the CACNA1D IQ motif to Ca2+-dependent inactivation inhibitor domain association, primary screening, Förster resonance energy transfer in intact living …. HEK cells, CFP/YFP FRET ICDI-IQ, plate reader, 10 min; percent FRET-ratio fall versus neutral wells. inhibition, % at 12.3 µM. hit rate 0.098% among 340,000;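 active = mean replicate inhibition of at least 30% and at least 1% of replicates passing that level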
# procasp3 activ: activates human procaspase-3; hit rate 0.11% among 330,000; AID 463141; P42574; activation, % at 8.5 µM; recombinant procaspase-3 D3A, Ac-DEVD-pNA absorbance 405 nm;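 active = activation above the mean of all tested compounds plus 3 SD, cut at about 21% in these data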
#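 Assay system – Procaspase-3 D3A mutant · Benchmarks – DMSO low control, extra-enzyme high control · Technique – 405 nm absorbance of p-nitroaniline, reads at 0 and 120 min · Doses – 8.5 µM nominal · Measure – % activation between DMSO and enzyme-spiked controls · Also added – Ac-DEVD-pNA chromogenic peptide substrate · Schedule – 1 h compound preincubation, 2 h substrate hydrolysis at 25 °C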
# GRK2 inh: human GRK2 inhibition via aptamer displacement; P25098; bead flow cytometry, FAM-aptamer displacement from GRK2; inhibition of aptamer binding, % at 10 µM; hit rate 0.59% among 330,000; AID 488847;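 active = inhibition of aptamer binding above 40%, roughly 3 SD of noise, on plates passing a quality check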;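 note: median bead fluorescence of bound FAM aptamer so fluorescent compounds give negative values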
# Target sequence (P25098 whole entry, looked up): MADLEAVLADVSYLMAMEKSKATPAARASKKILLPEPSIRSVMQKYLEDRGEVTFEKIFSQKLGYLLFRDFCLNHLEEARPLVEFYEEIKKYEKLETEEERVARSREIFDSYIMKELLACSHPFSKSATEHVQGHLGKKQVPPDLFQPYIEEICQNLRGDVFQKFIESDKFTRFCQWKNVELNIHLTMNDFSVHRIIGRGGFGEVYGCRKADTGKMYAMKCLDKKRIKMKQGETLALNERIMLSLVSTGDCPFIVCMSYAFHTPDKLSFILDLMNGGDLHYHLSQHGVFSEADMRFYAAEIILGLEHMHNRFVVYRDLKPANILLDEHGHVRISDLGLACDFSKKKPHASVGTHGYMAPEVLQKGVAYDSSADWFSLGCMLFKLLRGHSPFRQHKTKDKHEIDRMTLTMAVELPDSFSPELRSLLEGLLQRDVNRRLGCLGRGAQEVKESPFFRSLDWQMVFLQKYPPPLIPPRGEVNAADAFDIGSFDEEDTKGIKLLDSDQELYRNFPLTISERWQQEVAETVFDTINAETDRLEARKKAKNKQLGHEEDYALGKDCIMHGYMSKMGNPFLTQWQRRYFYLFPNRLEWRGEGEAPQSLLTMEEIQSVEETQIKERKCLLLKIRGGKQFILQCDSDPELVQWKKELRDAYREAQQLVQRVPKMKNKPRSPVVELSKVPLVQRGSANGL
# aDG glyco up: alpha-DG glycosylation activation. Pro5-aDG cells, alpha-DG glycosylation AlphaScreen (IIH6); 0% Pro5, 100% B10-LARGE cell signal. activation, % at 10 µM. hit rate 0.22% among 360,000;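 active = activation of at least 8% versus controls, or a plate z-score of at least 8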;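 note: Pro5 are CHO cells carrying HIG-tagged alpha-DG that lacks glycosylation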
# PC3 dual counter: activates human procaspase-3, dual activator counter-screen | shares compounds with procasp7 counter | recombinant PC-3 D3A, Ac-DEVD-pNA absorbance 405 nm; aspartates 9, 28, 175 changed to alanine; 100% = enzyme control | activation, % at 8.5 µM | 290 tested, under 10 active | AID 493114;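 active = mean percent activation across triplicates above a set limit taken from the earlier primary procaspase-3 screen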
# Procasp7 act: confirmation of dual procaspase activators: human procaspase-7 activation; AID 493115; recombinant procaspase-7, Ac-DEVD-pNA absorbance 405 nm; D23A/D198A/D206A mutant that cannot self-cleave; shares compounds with procasp7 counter; 290 tested, under 10 active; activation, % at 8.5 µM;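 active = mean activation above a set limit carried over from the earlier primary screen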
# Numbers stand for hits; – = inactive; · = no result shown.
SMILES,procasp7 counter,T cell modulator,CaV13 ICDI inh,procasp3 activ,GRK2 inh,aDG glyco up,PC3 dual counter,Procasp7 act
O=C(c1ccco1)c1cc2c(ccc3ccccc32)oc1=O,26,–,–,–,–,–,–,–
COc1ccc(N2C(=O)CC(Cc3ccc(Br)cc3)C2=O)cc1 (stereo not drawn),–,–,–,–,–,–,·,·
CCC(CC)NC(=O)CSc1ccc(S(=O)(=O)N2CCOCC2)cn1,–,–,–,–,–,–,·,·
O=C(NCCCN1CCOCC1)c1ccc(/C=C2\Oc3ccccc3N(Cc3ccccc3F)C2=O)cc1,50,–,–,22,–,–,–,–
CCN1C(=O)N/C(=C/c2ccc(Sc3ccc(C)cc3)o2)C1=O,71,–,–,38,–,–,–,–
Cc1cccc(-c2cc3nc(-c4ccccc4)cc(N4CCC5(CC4)OCCO5)n3n2)c1,30,–,–,–,–,–,–,–
CCOC(=O)/C(C#N)=C/c1c(Oc2cccc(C)c2)nc2c(C)cccn2c1=O,–,–,–,–,–,–,·,·
CC1CCCCC1NC(=O)C1CCC(CNS(=O)(=O)c2ccc3c(c2)C(C)(C)C(=O)N3C)CC1 (stereo not drawn),·,·,–,·,·,–,·,·
COc1ccc(C2c3[nH]c4ccccc4c3C[C@H]3C(=O)N(C4CCN(Cc5ccccc5)CC4)CC(=O)N23)c(OC)c1 (stereo partly drawn),–,–,–,–,–,–,·,·
COc1ccc2c(-c3ccc(S(N)(=O)=O)cc3)c(-c3ccc(S(C)(=O)=O)cc3)sc2c1,44,–,–,23,–,–,–,–
CC1(C)Cc2ccccc2-c2nnc(-c3ccccc3)n21,–,–,–,–,–,–,·,·
O=C(NCc1ccccc1)[C@@H]1CCCN1C(=O)[C@H]1CCCN1C(=O)c1cccc2ccccc12,·,·,–,·,·,·,·,·
CCn1nc(NC(=O)c2ccccc2)c2cc3cccc(C)c3nc21,49.8,–,–,53.4,–,–,–,–
COc1ccc(OC)c(/C=C/C(=O)Nc2cccc(S(=O)(=O)NC3=NCCCCC3)c2)c1,85,–,–,26,–,–,–,–
CC(C)C(=O)N1CCC1(C)C(=O)Nc1cc(-c2ccccc2)nn1C (stereo not drawn),·,·,–,·,·,–,·,·
Cc1cccc(CCNC(=O)C2CCN(S(=O)(=O)c3cccc4cccnc34)CC2)c1,–,–,–,–,–,–,·,·
O=C(NC(NC1CCS(=O)(=O)C1)C(=O)c1ccccc1)c1ccc(Cl)cc1 (stereo not drawn),47,–,–,–,–,–,–,–
COc1cc(N=Nc2cccc(S(N)(=O)=O)c2)c2ccccc2c1N,–,–,–,–,–,–,·,·
Cc1cc(C(=O)NP(=O)(N2CC(C)OC(C)C2)N2CC(C)OC(C)C2)c(C)n1C1CC1 (stereo not drawn),–,–,–,–,–,–,·,·
COC(=O)CSc1nc(C)c(C(=O)Nc2ccccc2C)c(-c2ccc(Cl)cc2)c1C#N,32,–,–,–,–,–,–,–
CCCCc1c(-c2ccccc2OC)ncn1Cc1ccc(Br)cc1,·,·,–,·,·,·,·,·
COc1ccc(NC(=O)C2(C)Cc3c(-c4cccc(C(F)(F)F)c4)ccnc3O2)cc1OC (stereo not drawn),·,·,–,·,·,–,·,·
CN1OC[C@@H]2CN(C(=O)C3CCCCC3)[C@H](c3ccc(N4CCCCC4)cc3)C[C@@H]21,·,·,–,·,·,·,·,·
CC(C)OC(=O)CC(=O)CSc1nc2c(cc1C#N)CCCCC2,37.2,–,–,–,–,–,–,–
NS(=O)(=O)c1ccc(N2N=C(c3ccccc3)CC2c2cccc(F)c2)cc1 (stereo not drawn),67,–,–,40,–,–,–,–
CC(=O)N1CCN(c2ccc(N3CCN(Cc4ccccc4)[C@@H](C)C3)c(C)c2)[C@H](C)C1,·,·,–,·,·,·,·,·
COC(=O)C1=C(C)NC(C)=C(C(=O)OC)C1C(=O)OCCN1C(=O)c2ccccc2C1=O,44,–,–,–,–,–,–,–
